# In ChEMBL document CHEMBL5724801, “EUbOPEN Chemogenomics Library - Multiplex” (2024):
# Values joined by “and” are separate entries in the source; they are usually repeats but may differ in a detail not shown here. Identical values can stand only once.
# Tested on: Fibroblast
# Experiment: Multiplex assay against human fibroblast
# Type: toxicity, cell-based
# Settings: 12 h, 1 µM, compound concentration 1 uM
# How it was run: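 Compound was added to live cells that had been stained at seeding with Hoechst33342, BioTracker Green Microtubule Cytoskeleton Dye, MitoTracker Red and Annexin V Alexa Fluor 680, and imaging followed on a CQ1 microscope at 37°C and 5% CO2. CellPathfinder machine-learning gating divided cells into Hoechst high-intensity objects or normal cells, normal cells into healthy, pyknosed or fragmented nuclei, and pyknosed cells into mitotic or apoptotic. Tubulin, mitochondrial-mass and membrane-permeability phenotypes are per cents of healthy-nucleus cells.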
SMILES,Population Apoptotic (%),Population Fragmented Nuclei (%),Population Healthy Nuclei (%),Population Hoechst High Intensity Objects (%),Population Membrane Permeable-Phenotype (%),Population Mitochondria Different-Phenotype (%),Population Mitotic Cells (%),Population Normal (%),Population Pyknosed Nuclei (%),Population Tubulin-Different-Phenotype (%)
Cc1cccc(NC(=O)CN2CCC(c3ccccn3)CC2)c1.Cl.Cl,47% and 33%,16% and 25%,70% and 55%,4% and 6%,0% and 2%,6% and 5%,52% and 66%,95% and 93%,12% and 19%,34% and 35%
C[C@H](NC(=O)c1c(C(F)F)nn(C)c1Oc1cccc(C(F)(F)F)c1)c1ccc(C(=O)O)cc1 [PALUPIPRANT],26% and 24%,29% and 23%,57% and 52%,5% and 6%,0% and 11%,4% and 6%,73% and 75%,94% and 93%,12% and 23%,23% and 55%

# Same assay, conditions: 12 h, 1 µM, compound concentration 1 uM
row,SMILES,Total Cell Count
1,Cc1cccc(NC(=O)CN2CCC(c3ccccn3)CC2)c1.Cl.Cl,140 and 232
2,C[C@H](NC(=O)c1c(C(F)F)nn(C)c1Oc1cccc(C(F)(F)F)c1)c1ccc(C(=O)O)cc1 [PALUPIPRANT],187 and 148

# Same assay, conditions: 12 h, 10 µM, compound concentration 10 uM
SMILES,Population Apoptotic (%),Population Healthy Nuclei (%),Population Hoechst High Intensity Objects (%),Population Membrane Permeable-Phenotype (%),Population Mitochondria Different-Phenotype (%),Population Mitotic Cells (%),Population Normal (%),Population Pyknosed Nuclei (%),Population Tubulin-Different-Phenotype (%),Total Cell Count
Cc1cccc(NC(=O)CN2CCC(c3ccccn3)CC2)c1.Cl.Cl,59% and 34%,78% and 30%,10% and 2%,1% and 6%,7% and 10%,40% and 65%,89% and 98%,13% and 23%,36% and 56%,229 and 100
C[C@H](NC(=O)c1c(C(F)F)nn(C)c1Oc1cccc(C(F)(F)F)c1)c1ccc(C(=O)O)cc1 [PALUPIPRANT],45% and 35%,70% and 35%,,,6% and 13%,55% and 64%,97% and 85%,16% and 22%,45% and 60%,126 and 149

# Same assay, conditions: 24 h, 1 µM, compound concentration 1 uM
SMILES,Population Apoptotic (%),Population Fragmented Nuclei (%),Population Healthy Nuclei (%),Population Hoechst High Intensity Objects (%),Population Membrane Permeable-Phenotype (%),Population Mitochondria Different-Phenotype (%),Population Mitotic Cells (%),Population Normal (%),Population Pyknosed Nuclei (%),Population Tubulin-Different-Phenotype (%)
Cc1cccc(NC(=O)CN2CCC(c3ccccn3)CC2)c1.Cl.Cl,50% and 40%,18% and 26%,70% and 53%,2% and 4%,0% and 4%,8% and 6%,50% and 59%,97% and 95%,10% and 19%,25% and 30%
C[C@H](NC(=O)c1c(C(F)F)nn(C)c1Oc1cccc(C(F)(F)F)c1)c1ccc(C(=O)O)cc1 [PALUPIPRANT],40% and 42%,32% and 26%,58% and 53%,5% and 7%,1% and 8%,4% and 5%,60% and 57%,94% and 92%,8% and 20%,

# Same assay, conditions: 24 h, 1 µM, compound concentration 1 uM
row,SMILES,Total Cell Count
1,Cc1cccc(NC(=O)CN2CCC(c3ccccn3)CC2)c1.Cl.Cl,134 and 239
2,C[C@H](NC(=O)c1c(C(F)F)nn(C)c1Oc1cccc(C(F)(F)F)c1)c1ccc(C(=O)O)cc1 [PALUPIPRANT],178 and 141

# Same assay, conditions: 24 h, 10 µM, compound concentration 10 uM
SMILES,Population Apoptotic (%),Population Healthy Nuclei (%),Population Hoechst High Intensity Objects (%),Population Membrane Permeable-Phenotype (%),Population Mitochondria Different-Phenotype (%),Population Mitotic Cells (%),Population Normal (%),Population Tubulin-Different-Phenotype (%),Total Cell Count,Population Fragmented Nuclei (%)
Cc1cccc(NC(=O)CN2CCC(c3ccccn3)CC2)c1.Cl.Cl,64% and 42%,81% and 34%,7% and 0%,0% and 11%,11%,35% and 57%,92% and 100%,38% and 50%,217 and 105,
C[C@H](NC(=O)c1c(C(F)F)nn(C)c1Oc1cccc(C(F)(F)F)c1)c1ccc(C(=O)O)cc1 [PALUPIPRANT],60% and 38%,62% and 42%,5% and 10%,,7% and 3%,39% and 61%,94% and 89%,35% and 51%,131 and 138,18% and 40%

# Same assay, conditions: 24 h, 10 µM, compound concentration 10 uM
row,SMILES,Population Pyknosed Nuclei (%)
1,C[C@H](NC(=O)c1c(C(F)F)nn(C)c1Oc1cccc(C(F)(F)F)c1)c1ccc(C(=O)O)cc1 [PALUPIPRANT],18% and 17%

# Same assay, conditions: 48 h, 1 µM, compound concentration 1 uM
SMILES,Population Apoptotic (%),Population Fragmented Nuclei (%),Population Healthy Nuclei (%),Population Hoechst High Intensity Objects (%),Population Membrane Permeable-Phenotype (%),Population Mitochondria Different-Phenotype (%),Population Mitotic Cells (%),Population Normal (%),Population Pyknosed Nuclei (%),Population Tubulin-Different-Phenotype (%)
Cc1cccc(NC(=O)CN2CCC(c3ccccn3)CC2)c1.Cl.Cl,80% and 60%,25% and 31%,63% and 55%,3%,1% and 4%,3,20% and 39%,96%,11% and 12%,28% and 35%
C[C@H](NC(=O)c1c(C(F)F)nn(C)c1Oc1cccc(C(F)(F)F)c1)c1ccc(C(=O)O)cc1 [PALUPIPRANT],53%,34% and 30%,57% and 50%,11% and 3%,0% and 4%,4,46%,88% and 96%,7% and 19%,29% and 53%

# Same assay, conditions: 48 h, 1 µM, compound concentration 1 uM
row,SMILES,Total Cell Count
1,Cc1cccc(NC(=O)CN2CCC(c3ccccn3)CC2)c1.Cl.Cl,138 and 229
2,C[C@H](NC(=O)c1c(C(F)F)nn(C)c1Oc1cccc(C(F)(F)F)c1)c1ccc(C(=O)O)cc1 [PALUPIPRANT],184 and 147

# Same assay, conditions: 48 h, 10 µM, compound concentration 10 uM
SMILES,Population Apoptotic (%),Population Healthy Nuclei (%),Population Hoechst High Intensity Objects (%),Population Membrane Permeable-Phenotype (%),Population Normal (%),Population Pyknosed Nuclei (%),Population Tubulin-Different-Phenotype (%),Total Cell Count,Population Fragmented Nuclei (%),Population Mitochondria Different-Phenotype (%)
Cc1cccc(NC(=O)CN2CCC(c3ccccn3)CC2)c1.Cl.Cl,76% and 28%,75% and 39%,7% and 1%,2%,92% and 98%,7% and 6%,44% and 61%,238 and 109,,
C[C@H](NC(=O)c1c(C(F)F)nn(C)c1Oc1cccc(C(F)(F)F)c1)c1ccc(C(=O)O)cc1 [PALUPIPRANT],73% and 60%,60% and 45%,4% and 13%,1% and 10%,95% and 86%,18% and 9%,46% and 50%,130 and 122,20% and 45%,8% and 6%

# Same assay, conditions: 48 h, 10 µM, compound concentration 10 uM
row,SMILES,Population Mitotic Cells (%)
1,C[C@H](NC(=O)c1c(C(F)F)nn(C)c1Oc1cccc(C(F)(F)F)c1)c1ccc(C(=O)O)cc1 [PALUPIPRANT],26% and 40%
